In the library only some 5.7% were active in any assay of this set; here they are far more common.
Mdm2-MdmX inh: disrupts the human Mdm2-MdmX interaction; O15151+Q00987; SaOS-2 split-luciferase Mdm2/MdmX complementation, luminescence; inhibition, % at 8 µM; 3% of 330,000 active; AID 485346;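 active means inhibition of at least 50% at 8 µM in the primary screen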
Target sequence (O15151 whole entry, looked up): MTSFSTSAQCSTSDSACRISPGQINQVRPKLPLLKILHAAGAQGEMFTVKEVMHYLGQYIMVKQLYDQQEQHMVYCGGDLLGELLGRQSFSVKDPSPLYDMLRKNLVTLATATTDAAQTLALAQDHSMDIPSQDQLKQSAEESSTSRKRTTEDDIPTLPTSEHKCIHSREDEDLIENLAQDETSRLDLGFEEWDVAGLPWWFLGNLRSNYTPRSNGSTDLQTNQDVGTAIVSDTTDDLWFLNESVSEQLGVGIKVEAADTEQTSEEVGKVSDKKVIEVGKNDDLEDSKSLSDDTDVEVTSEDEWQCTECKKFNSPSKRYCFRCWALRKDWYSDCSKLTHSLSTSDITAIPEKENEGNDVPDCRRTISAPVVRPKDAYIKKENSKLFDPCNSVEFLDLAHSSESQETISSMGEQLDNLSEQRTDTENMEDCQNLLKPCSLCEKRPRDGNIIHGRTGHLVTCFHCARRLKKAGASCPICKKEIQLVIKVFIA
Target sequence (Q00987 whole entry, looked up): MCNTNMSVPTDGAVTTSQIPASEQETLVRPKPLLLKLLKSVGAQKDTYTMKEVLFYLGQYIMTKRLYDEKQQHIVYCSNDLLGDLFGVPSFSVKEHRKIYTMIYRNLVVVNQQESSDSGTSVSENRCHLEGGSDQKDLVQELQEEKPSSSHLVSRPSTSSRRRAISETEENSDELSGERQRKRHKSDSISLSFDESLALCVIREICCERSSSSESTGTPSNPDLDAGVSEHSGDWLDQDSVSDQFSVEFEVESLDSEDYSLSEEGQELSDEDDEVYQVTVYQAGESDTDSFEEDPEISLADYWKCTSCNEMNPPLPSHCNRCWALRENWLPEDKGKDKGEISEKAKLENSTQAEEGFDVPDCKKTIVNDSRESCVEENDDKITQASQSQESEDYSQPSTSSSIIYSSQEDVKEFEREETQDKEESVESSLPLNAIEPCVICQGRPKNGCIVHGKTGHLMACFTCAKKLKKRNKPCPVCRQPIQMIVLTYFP
Beta apoptosis: beta cell apoptosis inhibition; INS-1E cytokine-induced death, ATP luminescence, 48 h; percent of positive-control rescue, neutral wells zero; protection from apoptosis, % (test concentration not listed); 0.8% of 300,000 active; AID 435005;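 active means Every replicate reaches about 75%, or at least half do and their mean reaches it too, limit read from the data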;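 further: 0% = cytokine-treated negative control wells and 100% = positive control rescue; higher means more ATP so stronger rescue from cytokine killing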
CSC inhib: blocks cancer stem cells | cancer stem cell-like cells viability, luminescence | inhibition, % at 7.5 µM | 1.1% of 300,000 active; in the data active means inhibition above about 75%; tested in HMLE shEcad cells
SKKanGAS inh: SKKanGAS growth inhibition; AID 1662; S. pyogenes SKKanGAS, kanamycin growth, BacTiter-Glo, 6 h; 1.3% of 300,000 active; inhibition, % at 7.5 µM;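 active means mean replicate score, as percent of positive control median, at least 50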;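 further: strain carries kanamycin resistance gene driven by streptokinase promoter and grows in 40 µg/ml kanamycin; loss of luminescence reflects streptokinase promoter inhibition or plain growth inhibition; 0% = median of DMSO wells and 100% = positive control at its reference dose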
Calb FLC: affects C. albicans growth with fluconazole. 0.57% of 300,000 active. C. albicans CaCi-2 (fluconazole-resistant clinical isolate) + fluconazole, Alamar Blue growth, 48 h. growth inhibition, % (test concentration not listed);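 active means growth inhibition above about 58% in most replicates, limit read from the data, passing the limit was not always enough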;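 further: all wells also contain fluconazole at 8 µg/ml as a sub-toxic cotreatment; 0% = median of DMSO wells and 100% = median of geldanamycin control wells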
T cruzi inh: blocks replication of Trypanosoma cruzi. T. cruzi beta-gal in NIH3T3, luminescence, 90 h. 1.4% of 300,000 active. inhibition, % (test concentration not listed);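 active means mean inhibition across valid replicates above about 55%, limit read from the data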;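 further: signal also drops with host cell toxicity which is not excluded here; 0% = plate median of DMSO wells and 100% = zero luminescence signal; higher percent means less beta-gal luminescence so fewer parasites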
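assay system = mouse NIH/3T3 fibroblasts infected with β-gal-expressing T. cruzi Tulahuen C4 | input = 5,000 NIH/3T3 host cells per well | buffer or medium = DMEM plus 2% FBS | timing = 3 h host attachment, then at least 90 h co-culture | measured by = GalScreen luminescence, 60 min | evaluation = luminescence reflecting intracellular parasite burden, expressed as percent inhibition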
* marks the source's active call; other numbers are inactive results.

`Cc1cc(C)n2ncc(-c3cccc(Br)c3)c2n1` gave Mdm2-MdmX inh 24, Beta apoptosis -2, CSC inhib 22, SKKanGAS inh -2, Calb FLC -15 and T cruzi inh -37.
O=C(O)c1ccccc1C(=O)NNc1ccc(F)cc1 was read as Mdm2-MdmX inh 6, Beta apoptosis 0, CSC inhib 42, SKKanGAS inh -3, Calb FLC 102* and T cruzi inh -5.
For Cc1ccc2sc(N3CCN(C(=O)c4ccc([N+](=O)[O-])o4)CC3)nc2c1C the results were Mdm2-MdmX inh 37, CSC inhib 7, SKKanGAS inh 26, Calb FLC -1 and T cruzi inh 59*.
`Cc1cc(C)n(/N=C/c2cccc([N+](=O)[O-])c2)c(=O)c1` gave Mdm2-MdmX inh -31, SKKanGAS inh 6, Calb FLC 1 and T cruzi inh 2.
`CC(C)(C)C(=O)NC(Nc1cccc2cccnc12)C(Cl)(Cl)Cl` (stereo unspecified) gave Mdm2-MdmX inh 19, Beta apoptosis 78*, SKKanGAS inh 6, Calb FLC -10 and T cruzi inh 8.
For CC1CC(C)C[N+](=C2C=C(N3CCCC3)CC(C)(C)C2)C1 (stereo unspecified) the results were SKKanGAS inh -13, Calb FLC -15 and T cruzi inh 59*.
`OC(COCC(F)(F)C(F)(F)C(F)(F)C(F)F)Cn1c2ccccc2c2ccccc21` (stereo unspecified) gave Mdm2-MdmX inh 21, Beta apoptosis 3, CSC inhib 103*, SKKanGAS inh 11, Calb FLC 2 and T cruzi inh 59*.
`Oc1ccc(-c2n[nH]c(C(F)(F)F)c2-c2ccccc2)c(O)c1` gave Mdm2-MdmX inh 8, Beta apoptosis 105*, CSC inhib -15, SKKanGAS inh -4, Calb FLC -3 and T cruzi inh -48.
For O=C(c1cnn2c(C(F)(F)F)cc(-c3cccs3)nc12)N1CCN(Cc2ccccc2)CC1 the results were Mdm2-MdmX inh 28, Beta apoptosis 15, CSC inhib 10, SKKanGAS inh -8, Calb FLC 9 and T cruzi inh 75*.
Screening O=C(Nc1ccncc1)C1CCN(S(=O)(=O)c2ccccc2C(F)(F)F)CC1 returned Mdm2-MdmX inh 11, CSC inhib 12, SKKanGAS inh -2, Calb FLC 1 and T cruzi inh 19.
`CCCS(=O)(=O)c1nnnn1-c1cccc(OC)c1` gave Beta apoptosis -48, SKKanGAS inh -6, Calb FLC 82* and T cruzi inh 32.
Screening CC(C)[C@H](NS(=O)(=O)c1ccccc1F)C(=O)NC1CCCCC1 returned Mdm2-MdmX inh 2, Beta apoptosis -3 and CSC inhib 8.
CC(=O)n1cc(Nc2ccccc2C(=O)O)c2ccccc21 was read as Mdm2-MdmX inh 18, Beta apoptosis -5, CSC inhib -4, SKKanGAS inh 4, Calb FLC -5 and T cruzi inh -19.
Screening CC1(C)Oc2ccc3ccc(=O)oc3c2C[C@H]1O[C@@H]1O[C@H](CO)[C@@H](O)[C@H](O)[C@H]1O returned Mdm2-MdmX inh -29, Beta apoptosis -6 and CSC inhib -8.
For COC(=O)c1ccccc1S(=O)(=O)N1CCC(C(=O)NCc2ccco2)CC1 the results were Mdm2-MdmX inh -10, Beta apoptosis -5 and CSC inhib -9.
CN(C)CC(O)COc1cc2ccccc2cc1C(=O)N1CCCCC1 (stereo unspecified) was read as Mdm2-MdmX inh -19, CSC inhib -15, SKKanGAS inh 14, Calb FLC 103* and T cruzi inh 5.
`Cn1cccc1CC(=O)NNC(=O)Nc1ccc(Cl)cc1` gave Mdm2-MdmX inh -23, Beta apoptosis -2, CSC inhib -13, SKKanGAS inh -10, Calb FLC 34 and T cruzi inh -2.
COc1ccc(CCNC(=O)C2CC(=O)N(C3CCCCC3)C2)cc1OC (stereo unspecified) was read as Mdm2-MdmX inh 3, Beta apoptosis 1, CSC inhib -1, SKKanGAS inh -1, Calb FLC 10 and T cruzi inh -29.
For COc1cc(C=C(c2nc3ccccc3s2)c2nc3ccccc3s2)ccc1O the results were Mdm2-MdmX inh 17, Beta apoptosis -2, CSC inhib 94*, SKKanGAS inh 18, Calb FLC -5 and T cruzi inh 35.
O=C(Nc1csc([N+](=O)[O-])c1)Nc1c(Cl)cccc1Cl was read as Mdm2-MdmX inh 30, Beta apoptosis -15, CSC inhib 14, SKKanGAS inh 6, Calb FLC 2 and T cruzi inh 27.
Screening O=C(/C=C/c1ccc2c(c1)OCO2)Nc1cccnc1 returned Mdm2-MdmX inh -101, Beta apoptosis -3, CSC inhib 83*, SKKanGAS inh -6, Calb FLC -15 and T cruzi inh 2.
Screening Cc1sc(N/N=C/C=C/c2ccccc2)nc1-c1ccccc1 returned Mdm2-MdmX inh -1, Beta apoptosis 0, CSC inhib 12, SKKanGAS inh 6, Calb FLC 26 and T cruzi inh 55*.
`Cc1cc(C)nc(Nc2ccccc2Cl)n1` gave Mdm2-MdmX inh 8, Beta apoptosis -1, CSC inhib -25, SKKanGAS inh -4, Calb FLC -1 and T cruzi inh -20.
COc1ccc(C(=O)NCC(c2cccs2)N2CCOCC2)cc1OC (stereo unspecified) was read as Mdm2-MdmX inh -2, Beta apoptosis -6 and CSC inhib -5.
CNC(=O)c1ccsc1NC(=O)c1ccc(S(=O)(=O)N2CCCc3ccccc32)cc1 was read as Mdm2-MdmX inh 46, Beta apoptosis 13, CSC inhib 25, SKKanGAS inh 16, Calb FLC -1 and T cruzi inh 57*.
C/C=C(\C)CN1CCC(Oc2cc(C(=O)NC3CC3)ccc2OC)CC1 was read as Mdm2-MdmX inh 11, Beta apoptosis -2, CSC inhib 0, SKKanGAS inh -4, Calb FLC 2 and T cruzi inh 2.
`Cc1ccc(NC(=O)CSc2nnnn2C2CC2)cc1S(=O)(=O)N1CCOCC1` gave Mdm2-MdmX inh 10.
For Cc1nnc(SCC2=C(C(=O)O)N3C(=O)C(NC(=O)Cn4ncc(Cl)c4C)C3SC2)s1 (stereo unspecified) the results were Mdm2-MdmX inh 17, Beta apoptosis -15, CSC inhib -9, SKKanGAS inh 106*, Calb FLC 1 and T cruzi inh -11.

Bioassay records: PubChem BioAssay, several laboratories
